Test results published in ChEMBL document CHEMBL2202970, “Nonsteroidal androgen receptor ligands: versatile syntheses and biological data” (2012).
Calls of active or inactive are those of the source. No cut-off for these calls is given here.

How the values were obtained:
[1] = tested on: LNCaP; experiment: Cytotoxicity against human LNCAP cells assessed as growth inhibition at 2 to 20 uM after 144 hrs by SRB assay; type: functional, cell-based
Outline: (§1)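 LNCaP and AR-overexpressing LNCaP-AR (3–5-fold higher AR) prostate cancer cells were incubated 144 h with scalar concentrations from 0.02 to 20 μM. Sulforhodamine B read-out was used for growth inhibition (IG50) and cytocidal (LC50) values. Results are the average of three independent experiments.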

[2] = target: T1, Androgen receptor (Homo sapiens) (UniProt P10275); experiment: Antagonist activity at human AR expressed in COS7 cells receptor assessed as inhibition of androgen-induced transcriptional activation at 10 nM to 10 uM by ARE-luciferase reporter gene assay; type: functional, cell-based; details: COS-7
T1 sequence (whole entry): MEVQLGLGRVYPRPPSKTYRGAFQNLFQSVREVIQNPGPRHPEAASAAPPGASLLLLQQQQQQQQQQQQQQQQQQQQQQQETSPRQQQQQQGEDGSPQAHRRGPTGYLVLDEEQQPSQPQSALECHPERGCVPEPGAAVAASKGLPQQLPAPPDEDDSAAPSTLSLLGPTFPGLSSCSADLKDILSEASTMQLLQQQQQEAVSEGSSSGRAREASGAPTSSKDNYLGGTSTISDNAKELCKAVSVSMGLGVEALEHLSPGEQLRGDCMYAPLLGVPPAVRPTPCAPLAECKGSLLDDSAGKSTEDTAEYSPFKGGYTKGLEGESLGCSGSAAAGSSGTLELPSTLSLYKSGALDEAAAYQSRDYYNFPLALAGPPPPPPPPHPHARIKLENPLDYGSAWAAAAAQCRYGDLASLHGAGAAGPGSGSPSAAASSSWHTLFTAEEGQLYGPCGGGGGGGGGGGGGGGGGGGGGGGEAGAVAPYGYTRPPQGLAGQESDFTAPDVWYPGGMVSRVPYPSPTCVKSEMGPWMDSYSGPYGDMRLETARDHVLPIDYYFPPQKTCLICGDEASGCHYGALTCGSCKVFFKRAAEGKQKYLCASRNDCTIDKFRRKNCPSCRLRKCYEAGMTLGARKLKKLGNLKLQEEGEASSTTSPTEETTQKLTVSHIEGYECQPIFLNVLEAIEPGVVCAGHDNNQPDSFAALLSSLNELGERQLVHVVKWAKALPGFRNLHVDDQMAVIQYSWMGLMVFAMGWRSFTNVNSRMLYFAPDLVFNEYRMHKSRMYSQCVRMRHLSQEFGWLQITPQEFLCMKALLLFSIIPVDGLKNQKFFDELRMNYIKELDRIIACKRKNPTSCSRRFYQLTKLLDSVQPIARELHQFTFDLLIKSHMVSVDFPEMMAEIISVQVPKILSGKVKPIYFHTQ
Outline: (§2)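 AR-negative Cos-7 cells plated subconfluent (60–70%) in phenol red-free DMEM with 5% charcoal-stripped serum for 48 h, then cotransfected with 0.3 μg 3416-pTK-TATA-Luc and 1.5 μg pSG5-hAR or empty pSG5. After 24 h, stimulated 24 h with 10 nM R1881 plus compounds. Lysate luciferase as fold induction; hAR checked by Western blot; three experiments.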

[3] = target: T1, Androgen receptor (Homo sapiens); experiment: Agonist activity at AR receptor in human LNCAP cells at 10 nM to 10 uM by ARE-luciferase reporter gene assay; type: functional, cell-based
Outline: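 Androgen-responsive LNCaP cells plated subconfluent (60–70%) in phenol red-free DMEM with 5% charcoal-stripped serum for 48 h, then transfected with 0.3 μg 3416-pTK-TATA-Luc ARE reporter. After 24 h, cells were exposed for 24 h to compounds (10 nM to 10 μM) without or with 10 nM R1881. Lysate luciferase expressed as fold induction; three independent experiments.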

[4] = tested on: LNCaP-AR; experiment: Cytotoxicity against human LNCaP-AR cells assessed as growth inhibition at 2 to 20 uM after 144 hrs by SRB assay relative to control; type: functional, cell-based; outline: as §1
[5] = tested on: LNCaP; experiment: Cytocidal activity in against human LNCAP cells after 144 hrs by SRB assay; type: functional; details: read-out: LC50 (the source's name); outline: as §1
[6] = Cytocidal activity in human LNCaP-AR cells after 144 hrs by SRB assay; type: functional; details: read-out: LC50 (the source's name); outline: as §1
[7] = tested on: LNCaP; experiment: Induction of apoptosis in human LNCAP cells at 20 uM after 144 hrs by […]; type: functional
[8] = Induction of apoptosis in human LNCaP-AR cells at 20 uM after 144 hrs by propidium iodide staining based flow cytometry analysis; type: functional
[9] = target: T1, Androgen receptor (Homo sapiens); experiment: Antagonist activity at human AR expressed in COS7 cells receptor assessed as inhibition of R1881-induced transcriptional activation at 10 uM by ARE-luciferase reporter gene assay; type: functional, cell-based; details: COS-7; outline: as §2
[10] = target: T1, Androgen receptor (Homo sapiens); experiment: Antagonist activity at AR receptor in human LNCAP cells assessed as inhibition of R1881-induced transcriptional activation at 10 nM to 10 uM by ARE-uciferase reporter gene assay; type: functional, cell-based
Outline: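 LNCaP cells at 60–70% confluence, plated in phenol red-free DMEM with 5% charcoal-stripped serum, then transfected after 48 h with 0.3 μg 3416-pTK-TATA-Luc reporter. 24 h later, stimulated for 24 h with 10 nM R1881 with or without test compound (10 nM–10 μM). Luciferase activity in lysates was expressed as fold induction. Three independent experiments were averaged.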

[11] = Growth inhibition in human LNCaP-AR cells after 144 hrs by SRB assay; type: functional; outline: as §1

Cc1ccc(S(=O)(=O)N[C@@](C)(CS(=O)(=O)c2ccc(F)cc2)C(=O)Nc2ccc(C#N)c(C(F)(F)F)c2)cc1
growth inhibition (GI) [1]: Active

C[C@@]1(COc2ccc(C#N)cc2)NC(=O)N(c2ccc(C#N)c(C(F)(F)F)c2)C1=O
Activity [2]: inactive | Activity [3]: inactive

Cc1ccc(S(=O)(=O)N[C@](C)(CS(=O)(=O)c2ccc(F)cc2)C(=O)Nc2ccc(C#N)c(C(F)(F)F)c2)cc1
growth inhibition (GI) [1]: Active | growth inhibition (GI) [4]: Active | CC50 [5]: 18.3 µM | CC50 [6]: 18.3 µM | Activity [7]: 80.5% | Activity [8]: 91.6% | Activity [3]: inactive | inhibition [9]: Active | inhibition [10]: Active

C[C@](N)(COc1ccc(C#N)cc1)C(=O)Nc1ccc(C#N)c(C(F)(F)F)c1
Activity [2]: Active | inhibition [9]: inactive

CC(C)(C)S(=O)(=O)N[C@](C)(CS(=O)(=O)c1ccc(F)cc1)C(=O)Nc1ccc(C#N)c(C(F)(F)F)c1
growth inhibition (GI) [1]: Active | growth inhibition (GI) [4]: Active

C[C@@]1(CS(=O)(=O)c2ccc(F)cc2)NC(=O)N(c2ccc(C#N)c(C(F)(F)F)c2)C1=O
growth inhibition (GI) [1]: Active

CC(C)(C)S(=O)(=O)N[C@@](C)(CS(=O)(=O)c1ccc(F)cc1)C(=O)Nc1ccc(C#N)c(C(F)(F)F)c1
growth inhibition (GI) [1]: Active

C[C@@]1(CS(=O)(=O)c2ccc(F)cc2)NC(=S)N(c2ccc(C#N)c(C(F)(F)F)c2)C1=O
growth inhibition (GI) [1]: Active

C[C@]1(CS(=O)(=O)c2ccc(F)cc2)NC(=S)N(c2ccc(C#N)c(C(F)(F)F)c2)C1=O
growth inhibition (GI) [1]: Active

C[C@](O)(CS(=O)(=O)c1ccc(F)cc1)C(=O)Nc1ccc(C#N)c(C(F)(F)F)c1 [(R)-BICALUTAMIDE]
growth inhibition (GI) [1]: Active | growth inhibition (GI) [4]: inactive | CC50 [5]: < 1.8 µM | IG50 [11]: <1.8 µM | Activity [7]: 2.1% | Activity [8]: 2.1%

C[C@]1(CS(=O)(=O)c2ccc(F)cc2)NC(=O)N(c2ccc(C#N)c(C(F)(F)F)c2)C1=O
growth inhibition (GI) [1]: Active

C[C@](N)(CS(=O)(=O)c1ccc(F)cc1)C(=O)Nc1ccc(C#N)c(C(F)(F)F)c1
growth inhibition (GI) [1]: Active

C[C@@](N)(CS(=O)(=O)c1ccc(F)cc1)C(=O)Nc1ccc(C#N)c(C(F)(F)F)c1
growth inhibition (GI) [1]: Active
